In publication PMC10193561 (ACS Omega, 2023):
pIC50: −log10 of the molar value. In brackets after ≈: the same amount, converted by molar mass.

What was measured:
[1] = test system: HeLa cells; test: Annexin V/PI apoptosis assay by flow cytometry; format: cell-based; conditions: 20 μM, 24 h, control group 6.2%
[2] = test system: MCF-7 cells; test: Cell proliferation activity assay; format: cell-based; conditions: Homo sapiens, MCF7, read-out: IC50 on MCF-7 cells
Procedure, shortened: (§1)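 Cells were kept in DMEM with 10% FBS and 1% penicillin–streptomycin at 37 °C and 5% CO2, and passaged with 0.25% trypsin-EDTA at 80–90% confluency. They were seeded at 5 × 10^3 cells/well, grown 24 h, then given test compound at 5, 10, 20, 40, 60, 80 or 100 μM final, with 1% DMSO as control. Read-out was MTT absorbance at 490 nm, as viability versus control. IC50 was fitted from viability data; 3–5 replicates per sample; mean ± SD of three independent experiments.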

[3] = test system: A549 cells; test: Cell proliferation activity assay; format: cell-based; conditions: Homo sapiens, A549, read-out: IC50 on A549 cells
Procedure, shortened: as §1

[4] = test system: HeLa cells; test: Cell proliferation activity assay; format: cell-based; conditions: Homo sapiens, read-out: IC50 on HeLa cells
Procedure, shortened: as §1

[5] = Solubility measurement in distilled water; format: physicochemical; conditions: 37 °C, thermodynamic from solid
Procedure, shortened: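 Excess solid test compound in distilled water was shaken 24 h at 37 °C (100 rpm), then centrifuged at 10,000 rpm for 10 min. Supernatant absorbance was read at 217 nm and solubility calculated from a standard curve.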

CC(C)=CCC[C@](C)(O)[C@H]1CC[C@]2(C)[C@@H]1[C@H](O)C[C@@H]1[C@@]3(C)CC[C@H](O[C@@H]4O[C@H](CO)[C@@H](O)[C@H](O)[C@H]4O)C(C)(C)[C@@H]3CC[C@]12C [Rh2, Ginsenoside Rh2]
percentage of early and late apoptosis [1]: 5.3%
pIC50 [2]: 4.13
pIC50 [3]: 4.07
pIC50 [4]: 4.17
solubility at 24 h [5]: 74 µg/mL (≈ 119 µM)
